This is an account of results in ChEMBL document CHEMBL3259584, “Antiproliferative novel isoxazoles: modeling, virtual screening, synthesis, and bioactivity evaluation” (Eur J Med Chem, 2014).

Test system in the first experiment: not listed separately
The experiment is described as follows: Antiproliferative activity against human HMEC1 cells after 5 days by coulter counter analysis. In kind it is cell-based. The settings on record: HMEC-1, 120 h. Summed up: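 HMEC-1 human microvascular endothelial cells were grown in EGM-2 MV endothelial medium and plated at 10,000 cells per cm2. After 16 h they received fresh medium with 5-fold dilutions of compound. On day 5 cells were trypsinized and counted with a Coulter counter. IC50 was the concentration reducing cell count by 50% relative to control cultures.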
For `COc1ccc(-c2noc(-c3ccc(OC)cc3)c2C)cc1`, the IC50 was above 100 µM.

Compound `COc1ccc2c(c1)CCc1c(-c3ccc(OC)c(OC)c3)noc1-2` came in with an IC50 above 100 µM.

For the compound `COc1ccc(-c2cc(-c3ccc([N+](=O)[O-])cc3)on2)cc1`, the IC50 was above 100 µM.

The compound `Oc1ccc(-c2noc3c2CCc2cc(O)ccc2-3)cc1` gave an IC50 of 6.7 µM.

Take `Oc1ccc2c(c1)CCc1c(-c3ccc(F)cc3)noc1-2`: 46 µM corresponded to half-maximal inhibition (IC50).

`COc1ccc2c(c1)CCc1c(-c3ccc(SC(F)(F)F)cc3)noc1-2` returned an IC50 above 100 µM.

Compound `CCc1c(-c2ccc(OC)cc2)noc1-c1ccc(OC)cc1` had an IC50 above 100 µM.

Take `COc1ccc(-c2noc3c2CCc2cc(OC)c(OC)cc2-3)cc1`: the IC50 was above 100 µM.

`Oc1ccc(-c2noc3c2CCc2cc(O)c(O)cc2-3)cc1` registered an IC50 of 7.4 µM.

Consider `Oc1ccc(-c2noc3c2CCc2cc(O)c(O)cc2-3)cc1O`, for which the IC50 turned out to be 4.2 µM.

Compound `COc1ccc(-c2noc3c2CCc2cc(OC)ccc2-3)cc1` came in with an IC50 above 100 µM.

Consider `COc1ccc2c(c1)CCc1c(-c3ccc(F)cc3)noc1-2`, for which the IC50 is above 100 µM.

Take `Oc1ccc(-c2cc(-c3ccc(O)cc3)on2)cc1`: inhibition was half-maximal at 6.3 µM (IC50).

`Oc1ccc2c(c1)CCc1c(-c3ccc(SC(F)(F)F)cc3)noc1-2` returned an IC50 of 65 µM.

For `Oc1ccc2c(c1)CCc1c(-c3ccc(O)c(O)c3)noc1-2`, the IC50 is 0.42 µM. This IC50 lies about 150-fold lower than the previous one.

Compound `O=[N+]([O-])c1ccc(-c2cc(-c3ccc(O)cc3)no2)cc1` registered an IC50 of 27 µM.

Consider `CCc1c(-c2ccc(O)cc2)noc1-c1ccc(O)cc1`, for which it took 9.7 µM to reach half-maximal inhibition (IC50).

On to `COc1ccc(-c2noc3c2CCc2cc(OC)c(OC)cc2-3)cc1OC`, for which the IC50 is 0.56 µM.

For the compound `Cc1c(-c2ccc(O)cc2)noc1-c1ccc(O)cc1`, 47 µM corresponded to half-maximal inhibition (IC50).

`COc1ccc(-c2cc(-c3ccc(OC)cc3)on2)cc1` returned an IC50 above 100 µM.

Another experiment relates to MCF7. In words: Antiproliferative activity against human MCF7 cells after 5 days by coulter counter analysis. In kind it is functional, cell-based. To be noted: MCF7, 120 h. Summed up:
(§1)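 Mouse brain endothelial cells (MBEC), HeLa and MCF-7 were maintained in DMEM with 10 mM Hepes and 10% FBS. Cells were seeded at 10,000 cells per cm2. After 16 h the medium was replaced with fresh medium containing 5-fold serial dilutions of compound. On day 5 cells were trypsinized and counted electronically. IC50 was taken as the concentration halving cell number relative to untreated control counts.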
With `COc1ccc(-c2noc(-c3ccc(OC)cc3)c2C)cc1`, the IC50 is above 100 µM.

As to `COc1ccc2c(c1)CCc1c(-c3ccc(OC)c(OC)c3)noc1-2`, the IC50 is above 100 µM.

The compound `COc1ccc(-c2cc(-c3ccc([N+](=O)[O-])cc3)on2)cc1` registered an IC50 above 100 µM.

With `Oc1ccc(-c2noc3c2CCc2cc(O)ccc2-3)cc1`, the IC50 was 3.1 µM. That is a single-digit micromolar value.

In turn, `Oc1ccc2c(c1)CCc1c(-c3ccc(F)cc3)noc1-2` gave an IC50 above 100 µM.

In turn, `COc1ccc2c(c1)CCc1c(-c3ccc(SC(F)(F)F)cc3)noc1-2` displayed an IC50 above 100 µM.

As to `CCc1c(-c2ccc(OC)cc2)noc1-c1ccc(OC)cc1`, the IC50 was above 100 µM.

With `COc1ccc(-c2noc3c2CCc2cc(OC)c(OC)cc2-3)cc1`, the IC50 was above 100 µM.

On to `Oc1ccc(-c2noc3c2CCc2cc(O)c(O)cc2-3)cc1`, for which inhibition was half-maximal at 2.1 µM (IC50).

On to `Oc1ccc(-c2noc3c2CCc2cc(O)c(O)cc2-3)cc1O`, for which the IC50 amounted to 2.1 µM. This lies in the single-digit micromolar range.

`COc1ccc(-c2noc3c2CCc2cc(OC)ccc2-3)cc1`: the IC50 was above 100 µM.

Compound `COc1ccc2c(c1)CCc1c(-c3ccc(F)cc3)noc1-2` came in with an IC50 above 100 µM.

`Oc1ccc(-c2cc(-c3ccc(O)cc3)on2)cc1`: the IC50 came to 5.2 µM.

In the case of `Oc1ccc2c(c1)CCc1c(-c3ccc(SC(F)(F)F)cc3)noc1-2`, the midpoint of inhibition, the IC50, lay at 81 µM.

In turn, `Oc1ccc2c(c1)CCc1c(-c3ccc(O)c(O)c3)noc1-2` came in with an IC50 of 0.72 µM.

In the case of `O=[N+]([O-])c1ccc(-c2cc(-c3ccc(O)cc3)no2)cc1`, the IC50 was 53 µM.

For `CCc1c(-c2ccc(O)cc2)noc1-c1ccc(O)cc1`, the midpoint of inhibition, the IC50, lay at 9.8 µM.

Consider `COc1ccc(-c2noc3c2CCc2cc(OC)c(OC)cc2-3)cc1OC`, for which 0.36 µM corresponded to half-maximal inhibition (IC50).

Regarding `Cc1c(-c2ccc(O)cc2)noc1-c1ccc(O)cc1`, 48 µM corresponded to half-maximal inhibition (IC50). This IC50 lies about 130-fold higher than the previous one.

`COc1ccc(-c2cc(-c3ccc(OC)cc3)on2)cc1` gave an IC50 above 100 µM.

Test system in another experiment: not listed separately
The experiment is described as follows: Antiproliferative activity against MBEC after 5 days by coulter counter analysis.
Settings: not given
Details: species or system Mus musculus. Summed up: as §1
With `COc1ccc(-c2noc(-c3ccc(OC)cc3)c2C)cc1`, the IC50 was above 100 µM.

`COc1ccc2c(c1)CCc1c(-c3ccc(OC)c(OC)c3)noc1-2` registered an IC50 above 100 µM.

`COc1ccc(-c2cc(-c3ccc([N+](=O)[O-])cc3)on2)cc1` came in with an IC50 above 100 µM.

`Oc1ccc(-c2noc3c2CCc2cc(O)ccc2-3)cc1` yielded an IC50 of 4.6 µM.

As to `Oc1ccc2c(c1)CCc1c(-c3ccc(F)cc3)noc1-2`, the IC50 turned out to be 38 µM.

Regarding `COc1ccc2c(c1)CCc1c(-c3ccc(SC(F)(F)F)cc3)noc1-2`, the IC50 is above 100 µM.

`CCc1c(-c2ccc(OC)cc2)noc1-c1ccc(OC)cc1` showed an IC50 above 100 µM.

Take `COc1ccc(-c2noc3c2CCc2cc(OC)c(OC)cc2-3)cc1`: the IC50 was above 100 µM.

With `Oc1ccc(-c2noc3c2CCc2cc(O)c(O)cc2-3)cc1`, the IC50 was 6.8 µM.

In the case of `Oc1ccc(-c2noc3c2CCc2cc(O)c(O)cc2-3)cc1O`, the IC50 stood at 10 µM.

In turn, `COc1ccc(-c2noc3c2CCc2cc(OC)ccc2-3)cc1` displayed an IC50 above 100 µM.

In the case of `COc1ccc2c(c1)CCc1c(-c3ccc(F)cc3)noc1-2`, the IC50 is above 100 µM.

For `Oc1ccc(-c2cc(-c3ccc(O)cc3)on2)cc1`, the IC50 was 2.5 µM.

In turn, `Oc1ccc2c(c1)CCc1c(-c3ccc(SC(F)(F)F)cc3)noc1-2` came in with a concentration for half-maximal inhibition (IC50) of 67 µM.

`Oc1ccc2c(c1)CCc1c(-c3ccc(O)c(O)c3)noc1-2` registered a half-inhibitory concentration (IC50) of 0.96 µM.

In turn, `O=[N+]([O-])c1ccc(-c2cc(-c3ccc(O)cc3)no2)cc1` registered an IC50 of 42 µM.

Take `CCc1c(-c2ccc(O)cc2)noc1-c1ccc(O)cc1`: the IC50 is 13 µM.

For `COc1ccc(-c2noc3c2CCc2cc(OC)c(OC)cc2-3)cc1OC`, the IC50 worked out at 1.1 µM.

Compound `Cc1c(-c2ccc(O)cc2)noc1-c1ccc(O)cc1` displayed a 50% inhibitory concentration (IC50) of 19 µM. This IC50 lies about 17-fold higher than the previous one.

`COc1ccc(-c2cc(-c3ccc(OC)cc3)on2)cc1` yielded an IC50 above 100 µM.

The next experiment has as its system HeLa. The experiment is described as follows: Antiproliferative activity against human HeLa cells after 5 days by coulter counter analysis. The settings on record: 120 h. In kind it is functional, cell-based. Summed up: as §1
Regarding `COc1ccc(-c2noc(-c3ccc(OC)cc3)c2C)cc1`, the IC50 was above 100 µM.

`COc1ccc2c(c1)CCc1c(-c3ccc(OC)c(OC)c3)noc1-2`: the IC50 is above 100 µM.

For the compound `COc1ccc(-c2cc(-c3ccc([N+](=O)[O-])cc3)on2)cc1`, the IC50 was above 100 µM.

In the case of `Oc1ccc(-c2noc3c2CCc2cc(O)ccc2-3)cc1`, the IC50 is 3.3 µM.

As to `Oc1ccc2c(c1)CCc1c(-c3ccc(F)cc3)noc1-2`, the IC50 was above 100 µM.

Consider `COc1ccc2c(c1)CCc1c(-c3ccc(SC(F)(F)F)cc3)noc1-2`, for which the IC50 is above 100 µM.

As to `CCc1c(-c2ccc(OC)cc2)noc1-c1ccc(OC)cc1`, the IC50 was above 100 µM.

The compound `COc1ccc(-c2noc3c2CCc2cc(OC)c(OC)cc2-3)cc1` gave an IC50 above 100 µM.

`Oc1ccc(-c2noc3c2CCc2cc(O)c(O)cc2-3)cc1`: the IC50 came out at 10 µM.

In the case of `Oc1ccc(-c2noc3c2CCc2cc(O)c(O)cc2-3)cc1O`, the IC50 was determined as 9.1 µM.

The compound `COc1ccc(-c2noc3c2CCc2cc(OC)ccc2-3)cc1` returned an IC50 above 100 µM.

The compound `COc1ccc2c(c1)CCc1c(-c3ccc(F)cc3)noc1-2` showed an IC50 of 34 µM.

As for `Oc1ccc(-c2cc(-c3ccc(O)cc3)on2)cc1`, half-maximal inhibition (IC50) was put at 6 µM.

Regarding `Oc1ccc2c(c1)CCc1c(-c3ccc(SC(F)(F)F)cc3)noc1-2`, the IC50 stood at 55 µM.

The compound `Oc1ccc2c(c1)CCc1c(-c3ccc(O)c(O)c3)noc1-2` returned an IC50 of 0.97 µM.

Turning to `O=[N+]([O-])c1ccc(-c2cc(-c3ccc(O)cc3)no2)cc1`, the IC50 was 57 µM. This IC50 lies about 59-fold higher than the previous one.

Compound `CCc1c(-c2ccc(O)cc2)noc1-c1ccc(O)cc1` returned an IC50 of 16 µM.

With `COc1ccc(-c2noc3c2CCc2cc(OC)c(OC)cc2-3)cc1OC`, inhibition was half-maximal at 0.59 µM (IC50).

In the case of `Cc1c(-c2ccc(O)cc2)noc1-c1ccc(O)cc1`, 15 µM corresponded to half-maximal inhibition (IC50).

For `COc1ccc(-c2cc(-c3ccc(OC)cc3)on2)cc1`, the IC50 is above 100 µM.

The term IC50 denotes the midpoint of a concentration-inhibition curve. Higher therefore signals weaker potency.
